Data on eleven molecules can be found in ChEMBL document CHEMBL1134248, “1,4-Benzodiazepine peripheral cholecystokinin (CCK-A) receptor agonists” (2001).

Usually inhibition stands for the drop in the measured response relative to a control, in per cent. Low values mean little suppression, high ones strong suppression.

Molecules are shown by their SMILES.

Assay [1] is filed under the species Cavia porcellus. Nature of the assay: Concentration at which 50% of the maximal contraction was observed for % CCK. Type of assay: functional. An outline of the steps: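 Isolated guinea pig gallbladder strips incubated with test ligand 30 min at 37 °C; contraction read as efficacy relative to CCK-8 (1 µM) = 100%. Single-concentration efficacy taken at 30 µM. Full dose–response curves run for ligands giving >40% of the CCK-8 response; ED50 is the concentration giving 50% of maximal contraction. Agonism checked for reversal by CCK-A antagonist MK-329.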

The species named for assay [2] is Cavia porcellus. Nature of the assay: In vitro functional efficacy determined by maximal contraction of isolated guinea pig gallbladder at 1 uM concentration of compound relative to CCK-8 at 1 uM. The method in brief:
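Isolated guinea pig gallbladder exposed to test ligand for 30 min at 37 °C. Maximal contraction at a single compound concentration is expressed relative to the CCK-8 contraction, set at 100%. Selective CCK-A antagonist MK-329 was used to check reversal of agonist responses.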

Assay [3] relates to Rattus norvegicus. Nature of the assay: Percentage maximal response in rats at 10 umol/kg administered intraperitoneally. The class given is functional. An outline of the steps:
(§1)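 Fasted rats in a conditioned-feeder model, dosed intraperitoneally; food intake measured at 30 min versus control animals. %Max is the percentage reduction in intake at 10 µmol/kg (CCK-8 at 0.5 µmol/kg). ED50 is the dose producing 50% of the maximal response seen at 10 µmol/kg.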

For assay [4], the system named is Rattus norvegicus. The assay is described as follows: In vivo anoretic efficacy in the rat conditioned feeder assay measured as dose that produced half maximal response. The class given is functional. An outline of the steps: as §1

Take `COc1ccc(N(C(=O)CN2C(=O)C(NC(=O)Nc3ccccc3)[N+]([O-])=C(C)c3ccccc32)C(C)C)cc1` (configuration not stated): the ED50 in the assay filed under Cavia porcellus [1] amounted to 202 nM.
As to `COc1ccc(N(C(=O)CN2C(=O)C(Cc3n[nH]c4ccccc34)N=C(c3ccccc3)c3ccccc32)C(C)C)cc1` (configuration not stated), the inhibition at 1 µM in the assay listed under Cavia porcellus [2] came to 27%.
As for `CC(C)N(C(=O)CN1C(=O)C(Cc2c[nH]c3ccccc23)N=C(c2ccccc2)c2ccccc21)c1ccccc1` (configuration not stated), in the assay listed under Cavia porcellus [1], the ED50 turned out to be 41 nM.
For the molecule `COc1ccc(N(C(=O)CN2C(=O)C(CC(=O)Nc3ccccc3)N=C(c3ccccc3)c3ccccc32)C(C)C)cc1` (configuration not stated), the ED50 in the assay listed under Cavia porcellus [1] is 1100 nM.
As for `COc1ccc(N(C(=O)CN2C(=O)C(NC(=O)Nc3ccccc3)N=C(C)c3ccccc32)C(C)C)cc1` (configuration not stated), the ED50 in the assay filed under Cavia porcellus [1] worked out at 296 nM.
`COc1ccc(N(C(=O)CN2C(=O)C(NC(=O)Nc3ccccc3)[N+]([O-])=C(C3CCCCC3)c3ccccc32)C(C)C)cc1` (configuration not stated): the ED50 in the assay filed under Cavia porcellus [1] was determined as 342 nM; in the assay with Rattus norvegicus [4], 25 nmol/kg. For the same molecule, in the assay on Rattus norvegicus [3], the Max worked out at 75%.
For the molecule `COc1ccc(N(C(=O)CN2C(=O)C(NC(=O)c3cc4ccccc4[nH]3)[N+]([O-])=C(C3CCCCC3)c3ccccc32)C(C)C)cc1` (configuration not stated), the ED50 in the assay filed under Cavia porcellus [1] amounted to 131 nM.
Take `COc1ccc(N(C(=O)CN2C(=O)C(NC(=O)Nc3cccc(C(=O)O)c3)N=C(c3ccccc3)c3ccccc32)C(C)C)cc1` (configuration not stated): in the assay listed under Cavia porcellus [2], at 1 µM the inhibition was 27%.
For `COc1ccc(N(C(=O)CN2C(=O)C(Cc3n[nH]c4ccccc34)[N+]([O-])=C(c3ccccc3)c3ccccc32)C(C)C)cc1` (configuration not stated), the ED50 in the assay listed under Cavia porcellus [1] came out at 13 nM; in the assay on Rattus norvegicus [4], 150 nmol/kg. The Max in the assay with Rattus norvegicus [3] is listed as 79%.
On to `COc1ccc(N(C(=O)CN2C(=O)C(NC(=O)Nc3ccccc3)N=C(C3CCCCC3)c3ccccc32)C(C)C)cc1` (configuration not stated), for which, in the assay listed under Cavia porcellus [1], the ED50 is listed as 233 nM.
Turning to `COc1ccc(N(C(=O)CN2C(=O)C(NC(=O)Nc3cccc(C(=O)O)c3)[N+]([O-])=C(C3CCCCC3)c3ccccc32)C(C)C)cc1` (configuration not stated), the values for the ED50 in the assay filed under Cavia porcellus [1] and with Rattus norvegicus [4] were 3 nM and 80 nmol/kg, respectively. Moreover, the Max in the assay with Rattus norvegicus [3] was determined as 69%.
